Experimental data published in ChEMBL document CHEMBL1129963, “Sulfonimidamide analogs of oncolytic sulfonylureas” (J Med Chem, 1997).
Values after ≈ are worked out from the molar mass of the structure shown.

How the values were obtained:
Mus musculus [1] = test: In vivo antitumor activity of compound against subaxillary implanted 6C3HED lymphosarcoma implanted in C3H mice at a dose of 243 mg/kg administered intraperitoneally daily for a period of 8 days.; format: functional; details: ip, 192 h, route intraperitoneal
How it was run: (§1)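 6C3HED lymphosarcoma was carried in C3H mice. Compound was dosed at the stated route and schedule for 8 days (daily, twice daily, or days 1, 3, 5, 7) and tumor growth inhibition was scored against controls. The table value is the lowest dose giving >80% inhibition, or the highest dose tested. Deaths per group were recorded.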

Mus musculus [2] = test: In vivo antitumor activity of compound against subaxillary implanted 6C3HED lymphosarcoma implanted in C3H mice at a dose of 300 mg/kg administered intraperitoneally daily for a period of 8 days.; format: functional; details: ip, 192 h, route intraperitoneal; how it was run: as §1
CCRF-CEM = test: In vitro cytotoxicity against CCRF-CEM cells; format: functional, cell-based; details: Homo sapiens
How it was run: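 CCRF-CEM cells were grown in culture for 72 h with compound. The value is the concentration that inhibited growth to 50% of control growth.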

Mus musculus [3] = test: In vivo antitumor activity against subaxillary implanted 6C3HED lymphosarcoma implanted in C3H mice at a dose of 300 mg/kg administered perorally twice daily for a period of 8 days.; format: functional; details: 192 h, route oral; how it was run: as §1
Mus musculus [4] = test: In vivo antitumor activity of compound against subaxillary implanted 6C3HED lymphosarcoma implanted in C3H mice at a dose of 150 mg/kg administered intraperitoneally daily for a period of 8 days.; format: functional; details: ip, 192 h, route intraperitoneal; how it was run: as §1
[5] = Metabolic breakdown to the o-sulfate of p-chloroaniline (2-amino-5-chlorophenyl sulfate) by giving 100 mg/kg oral doses of the compound; format: ADME, organism-based; design: dose 100 mg/kg, route oral; details: in vivo
How it was run: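 Groups of two to four mice received single 100 mg/kg oral doses of each compound. Urine was pooled over 0-24 h, and the 2-amino-5-chlorophenyl sulfate excreted in 24 h per mouse was quantified as the marker of p-chloroaniline release.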

Mus musculus [6] = test: In vivo antitumor activity against subaxillary implanted 6C3HED lymphosarcoma implanted in C3H mice at a dose of 150 mg/kg administered perorally twice daily for a period of 8 days.; format: functional; details: Mus musculus, 6C3HED, po, 192 h; how it was run: as §1
Mus musculus [7] = test: In vivo antitumor activity of compound against subaxillary implanted 6C3HED lymphosarcoma implanted in C3H mice at a dose of 50 mg/kg administered perorally twice daily for a period of 8 days.; format: functional; details: 192 h, route oral; how it was run: as §1
Mus musculus [8] = test: In vivo antitumor activity against subaxillary implanted 6C3HED lymphosarcoma implanted in C3H mice at a dose of 300 mg/kg administered perorally daily for a period of 8 days.; format: functional; details: 192 h, route oral; how it was run: as §1
Mus musculus [9] = test: In vivo antitumor activity of compound against subaxillary implanted 6C3HED lymphosarcoma implanted in C3H mice at a dose of 25 mg/kg administered perorally twice daily for a period of 8 days.; format: functional; details: 192 h, route oral; how it was run: as §1
Mus musculus [10] = test: In vivo antitumor activity of compound against subaxillary implanted 6C3HED lymphosarcoma implanted in C3H mice at a dose of 19 mg/kg administered perorally on days 1, 3, 5, 7; format: functional; details: route oral; how it was run: as §1
Mus musculus [11] = test: In vivo antitumor activity of compound against subaxillary implanted 6C3HED lymphosarcoma implanted in C3H mice at a dose of 75 mg/kg administered perorally twice daily for a period of 8 days.; format: functional; details: 192 h, route oral; how it was run: as §1
Mus musculus [12] = test: In vivo antitumor activity of compound against subaxillary implanted 6C3HED lymphosarcoma implanted in C3H mice at a dose of 200 mg/kg administered perorally twice daily for a period of 8 days.; format: functional; details: 192 h, route oral; how it was run: as §1

`N[S+]([O-])(=NC(=O)Nc1ccc(Cl)cc1)c1ccc(C(=O)O)cc1` (centres undefined) gave an inhibition in vivo at 243 mg/kg (Mus musculus [1]) of 0%.
For `Cc1ccc([S+](N)([O-])=NC(=O)Nc2ccc(O)cc2)cc1` (centres undefined), the inhibition in vivo at 300 mg/kg (Mus musculus [2]) was 11% and the IC50 (CCRF-CEM) was over 20 µg/mL.
With `Cc1ccc([S+](N)([O-])=NC(=O)Nc2ccc(F)cc2)cc1` (centres undefined) the IC50 (CCRF-CEM) was over 20 µg/mL and the inhibition in vivo at 300 mg/kg (Mus musculus [3]) was 0%.
Work on `N[S+]([O-])(=NC(=O)Nc1ccc(Cl)cc1)c1ccc2c(c1)CCC2` (centres undefined) yielded an inhibition in vivo at 150 mg/kg (Mus musculus [4]) of 86%, an IC50 (CCRF-CEM) of over 20 µg/mL and an Activity [5] of under 0.15 µM.
With `Cc1ccc([S+](N)([O-])=NC(=O)N(C)c2ccc(Cl)cc2)cc1` (centres undefined) the IC50 (CCRF-CEM) was over 20 µg/mL and the inhibition in vivo at 150 mg/kg (Mus musculus [6]) was 83%.
With `CC(=O)N(C(=O)N=[S+]([O-])(c1ccc(C)cc1)N(C)C(C)=O)c1ccc(Cl)cc1` (centres undefined) the IC50 (CCRF-CEM) was 5.6 µg/mL (≈ 13.3 µM) and the inhibition in vivo at 150 mg/kg (Mus musculus [6]) was 83%.
With `CC(=O)OCc1ccc([S+](N)([O-])=NC(=O)Nc2ccc(Cl)cc2)cc1` (centres undefined) the inhibition in vivo at 50 mg/kg (Mus musculus [7]) was 87% and the IC50 (CCRF-CEM) was over 20 µg/mL.
Work on `CCCC[S+]([O-])(=NC(=O)Nc1ccc(Cl)cc1)NC` (centres undefined) yielded an inhibition in vivo at 300 mg/kg (Mus musculus [2]) of 7% and an IC50 (CCRF-CEM) of over 20 µg/mL.
Compound `C=CCN[S+]([O-])(=NC(=O)Nc1ccc(Cl)cc1)c1ccc(C)cc1` (centres undefined) has an IC50 (CCRF-CEM) of 10 µg/mL (≈ 27.5 µM) and an inhibition in vivo at 300 mg/kg (Mus musculus [3]) of 45%.
Compound `Cc1ccc(NC(=O)N=[S+](N)([O-])c2ccc(C)cc2)cc1` (centres undefined) has an IC50 (CCRF-CEM) of over 20 µg/mL and an inhibition in vivo at 300 mg/kg (Mus musculus [8]) of 40%.
Compound `CCc1ccc([S+](N)([O-])=NC(=O)Nc2ccc(Cl)cc2)cc1` (centres undefined) has an inhibition in vivo at 25 mg/kg (Mus musculus [9]) of 91% and an IC50 (CCRF-CEM) of over 20 µg/mL.
`COc1ccc(NC(=O)N=[S+](N)([O-])c2ccc(C)cc2)cc1` (centres undefined) gave an IC50 (CCRF-CEM) of over 20 µg/mL and an inhibition in vivo at 300 mg/kg (Mus musculus [3]) of 0%.
`N[S+]([O-])(=NC(=O)Nc1ccc(Cl)cc1)c1ccc(Br)cc1` (centres undefined) gave an IC50 (CCRF-CEM) of 10.6 µg/mL (≈ 27.3 µM) and an inhibition in vivo at 150 mg/kg (Mus musculus [6]) of 89%.
With `Cc1cc([S+](N)([O-])=NC(=O)Nc2ccc(Cl)cc2)cc(C)c1Cl` (centres undefined) the IC50 (CCRF-CEM) was 6.2 µg/mL (≈ 16.7 µM) and the inhibition in vivo at 300 mg/kg (Mus musculus [3]) was 0%.
`CCCCN(C(C)=O)[S+]([O-])(=NC(=O)Nc1ccc(Cl)cc1)c1ccc(C)cc1` (centres undefined) gave an IC50 (CCRF-CEM) of 12.5 µg/mL (≈ 29.6 µM) and an inhibition in vivo at 300 mg/kg (Mus musculus [3]) of 53%.
For `Cc1cc([S+](N)([O-])=NC(=O)Nc2ccc(Cl)cc2)cc(C)c1C` (centres undefined), the IC50 (CCRF-CEM) was 12.7 µg/mL (≈ 36.1 µM) and the inhibition in vivo at 19 mg/kg (Mus musculus [10]) was 95%.
Compound `Cc1ccc([S+]([O-])(=NC(=O)Nc2ccc(Cl)cc2)NC(C)C)cc1` (centres undefined) has an IC50 (CCRF-CEM) of 1.4 µg/mL (≈ 3.83 µM) and an inhibition in vivo at 75 mg/kg (Mus musculus [11]) of 86%.
Work on `CC(=O)N(C)[S+]([O-])(=NC(=O)Nc1ccc(Cl)cc1)c1ccc(C)cc1` (centres undefined) yielded an IC50 (CCRF-CEM) of 9.6 µg/mL (≈ 25.3 µM) and an inhibition in vivo at 150 mg/kg (Mus musculus [6]) of 98%.
`CCCCN[S+]([O-])(=NC(=O)Nc1ccc(Cl)cc1)c1ccc(C)cc1` (centres undefined) showed an IC50 (CCRF-CEM) of 0.4 µg/mL (≈ 1.05 µM) and an inhibition in vivo at 150 mg/kg (Mus musculus [6]) of 88%.
In the case of `Cc1ccc([S+]([O-])(=NC(=O)Nc2ccc(Cl)cc2)NCC(C)C)cc1` (centres undefined), the IC50 (CCRF-CEM) is reported as 0.7 µg/mL (≈ 1.84 µM) and the inhibition in vivo at 75 mg/kg (Mus musculus [11]) is reported as 85%.
For `Cc1ccc([S+]([O-])(=NC(=O)Nc2ccc(Cl)cc2)NCCCO)cc1` (centres undefined), the IC50 (CCRF-CEM) was over 20 µg/mL and the inhibition in vivo at 300 mg/kg (Mus musculus [3]) was 89%.
`Cc1cc(C)cc([S+](N)([O-])=NC(=O)Nc2ccc(Cl)cc2)c1` (centres undefined) gave an IC50 (CCRF-CEM) of 20 µg/mL (≈ 59.2 µM) and an inhibition in vivo at 200 mg/kg (Mus musculus [12]) of 77%.
`CCCN[S+]([O-])(=NC(=O)Nc1ccc(Cl)cc1)c1ccc(C)cc1` (centres undefined) showed an IC50 (CCRF-CEM) of 10.9 µg/mL (≈ 29.8 µM) and an inhibition in vivo at 300 mg/kg (Mus musculus [8]) of 69%.
In the case of `Cc1ccc([S+]([O-])(=NC(=O)Nc2ccc(Cl)cc2)NCc2ccccc2)cc1` (centres undefined), the IC50 (CCRF-CEM) is reported as 8.7 µg/mL (≈ 21 µM) and the inhibition in vivo at 300 mg/kg (Mus musculus [3]) is reported as 87%.
`N[S+]([O-])(=NC(=O)Nc1ccc(Cl)cc1)c1ccccc1` (centres undefined) gave an IC50 (CCRF-CEM) of over 20 µg/mL and an inhibition in vivo at 300 mg/kg (Mus musculus [3]) of 0%.
In the case of `Cc1ccc([S+](N)([O-])=NC(=O)Nc2ccccc2)cc1` (centres undefined), the IC50 (CCRF-CEM) is reported as over 20 µg/mL and the inhibition in vivo at 150 mg/kg (Mus musculus [6]) is reported as 0%.
Compound `CCN[S+]([O-])(=NC(=O)Nc1ccc(Cl)cc1)c1ccc(C)cc1` (centres undefined) has an IC50 (CCRF-CEM) of 13.8 µg/mL (≈ 39.2 µM) and an inhibition in vivo at 150 mg/kg (Mus musculus [6]) of 87%.
